Experimental data: ChEMBL document CHEMBL1764953, “Discovery of orally active carboxylic acid derivatives of 2-phenyl-5-trifluoromethyloxazole-4-carboxamide as potent diacylglycerol acyltransferase-1 inhibitors for the potential treatment of obesity and diabetes” (J Med Chem, 2011)

Tests used:
hERG [1] = molecular target: T1, hERG (Homo sapiens, UniProt Q12809); experiment: Inhibition of human ERG-mediated current expressed in CHO cells by patch clamp method; assay type: cell-based; details: CHO cells expressing human ERG
T1 sequence (Q12809 whole entry): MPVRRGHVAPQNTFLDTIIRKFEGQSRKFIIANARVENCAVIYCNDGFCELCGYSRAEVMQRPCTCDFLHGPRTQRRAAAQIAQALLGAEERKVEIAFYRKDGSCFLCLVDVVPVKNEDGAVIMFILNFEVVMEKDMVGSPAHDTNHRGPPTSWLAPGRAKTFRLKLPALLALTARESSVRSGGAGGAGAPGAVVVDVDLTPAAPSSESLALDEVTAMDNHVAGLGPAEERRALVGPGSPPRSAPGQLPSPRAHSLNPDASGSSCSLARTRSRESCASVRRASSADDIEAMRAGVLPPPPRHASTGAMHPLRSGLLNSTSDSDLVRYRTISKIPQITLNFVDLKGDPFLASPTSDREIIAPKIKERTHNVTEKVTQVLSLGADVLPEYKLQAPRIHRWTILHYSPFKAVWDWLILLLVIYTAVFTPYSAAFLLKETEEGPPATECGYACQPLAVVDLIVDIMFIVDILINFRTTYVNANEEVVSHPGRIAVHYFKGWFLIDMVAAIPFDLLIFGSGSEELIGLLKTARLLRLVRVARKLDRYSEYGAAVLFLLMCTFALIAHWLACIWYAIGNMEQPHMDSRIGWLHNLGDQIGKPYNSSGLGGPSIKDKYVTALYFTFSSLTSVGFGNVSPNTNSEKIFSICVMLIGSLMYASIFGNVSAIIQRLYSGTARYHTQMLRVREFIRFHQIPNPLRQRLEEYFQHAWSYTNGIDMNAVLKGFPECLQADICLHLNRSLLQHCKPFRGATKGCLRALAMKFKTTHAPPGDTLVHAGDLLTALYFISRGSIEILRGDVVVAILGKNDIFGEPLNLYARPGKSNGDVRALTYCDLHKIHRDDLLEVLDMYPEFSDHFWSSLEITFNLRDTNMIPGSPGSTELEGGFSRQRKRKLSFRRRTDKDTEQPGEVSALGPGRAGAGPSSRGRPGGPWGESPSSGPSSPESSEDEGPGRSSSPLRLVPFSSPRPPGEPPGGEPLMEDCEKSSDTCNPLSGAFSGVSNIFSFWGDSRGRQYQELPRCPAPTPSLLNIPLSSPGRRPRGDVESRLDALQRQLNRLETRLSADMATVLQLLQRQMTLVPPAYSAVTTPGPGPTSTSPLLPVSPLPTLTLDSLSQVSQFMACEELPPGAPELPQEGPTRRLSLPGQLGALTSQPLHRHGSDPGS
In short: (§1)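 hERG-transfected CHO cells on automated whole-cell patch clamp at a holding potential of −80 mV; 1 s depolarizing pulse at 0.1 Hz; tail current measured at −40 mV. Sequence: 0.3% DMSO vehicle, three ascending log-interval concentrations up to 30 μM or the solubility limit, then 1 μM E-4031. At least 3 cells per compound; data normalized to vehicle and fitted with the Hill equation.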

hERG [2] = molecular target: T1, hERG; experiment: Inhibition of human ERG-mediated current expressed in CHO cells at 3 uM by patch clamp method; assay type: cell-based; details: CHO cells expressing human ERG; in short: as §1
hERG [3] = molecular target: T1, hERG; experiment: Inhibition of human ERG-mediated current expressed in CHO cells at 1 uM by patch clamp method; assay type: cell-based; details: CHO cells expressing human ERG; in short: as §1
[4] = molecular target: T2, Diacylglycerol O-acyltransferase 1 (Homo sapiens, UniProt O75907); experiment: Inhibition of human DGAT1 expressed in baculovirus infected insect cells after 1 hr using palmitoyl-1-14C-coenzyme A by phospholipid flashplate assay
T2 sequence (O75907 whole entry): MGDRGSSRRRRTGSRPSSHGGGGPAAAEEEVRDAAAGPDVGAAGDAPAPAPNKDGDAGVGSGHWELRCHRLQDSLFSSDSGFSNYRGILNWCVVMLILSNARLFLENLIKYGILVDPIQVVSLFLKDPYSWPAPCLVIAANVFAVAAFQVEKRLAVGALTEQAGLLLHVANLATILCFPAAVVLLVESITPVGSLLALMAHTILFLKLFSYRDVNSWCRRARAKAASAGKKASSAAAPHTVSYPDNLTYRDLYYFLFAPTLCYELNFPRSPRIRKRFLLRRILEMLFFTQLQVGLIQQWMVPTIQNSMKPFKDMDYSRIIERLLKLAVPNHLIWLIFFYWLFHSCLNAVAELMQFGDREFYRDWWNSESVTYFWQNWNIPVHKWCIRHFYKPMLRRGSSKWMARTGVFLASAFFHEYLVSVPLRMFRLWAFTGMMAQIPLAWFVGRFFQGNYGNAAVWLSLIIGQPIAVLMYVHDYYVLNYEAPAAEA

[5] = molecular target: T2, Diacylglycerol O-acyltransferase 1; experiment: Inhibition of human DGAT1 expressed in CHO-K1 cells after 1 hr using 14C palmitic acid
hERG [6] = molecular target: T1, hERG; experiment: Inhibition of human ERG-mediated current expressed in CHO cells at 30 uM by patch clamp method; assay type: cell-based; details: CHO cells expressing human ERG; in short: as §1
[7] = Cmax in diet-induced obese mouse plasma at 25 mg/kg administered as suspension; assay type: ADME, organism-based; parameters: dose 25 mg/kg
[8] = Solubility of the compound at mp 217 degC; assay type: physicochemical
[9] = Tmax in diet-induced obese mouse at 25 mg/kg administered as suspension; assay type: ADME, organism-based; parameters: dose 25 mg/kg; details: in vivo
[10] = Clearance in rat at 5 mg/kg, iv; assay type: ADME, organism-based; parameters: dose 5 mg/kg, route intravenous; details: in vivo
Rattus norvegicus = experiment: Antiobesity activity in diet-induced obese rat assessed as reduction in body weight gain at 25 mg/kg, po qd; assay type: functional; parameters: scale not given: the % may be the effect or the level left
[11] = Oral bioavailability in rat at 5 mg/kg; assay type: ADME, organism-based; details: in vivo
hERG [12] = molecular target: T1, hERG; experiment: Inhibition of human ERG
Cavia porcellus = species on record: Cavia porcellus; experiment: Cardiotoxicity in guinea pig Langendorff heart model assessed as QT QT prolongation; assay type: toxicity

SMILES: O=C(Nc1cnc(N2CC[C@H](O)C2)nc1)c1nc(-c2ccccc2)oc1C(F)(F)F
- IC20 (hERG [1]): 10000 nM

SMILES: COC(=O)N1CCN(c2ccc(NC(=O)c3nc(-c4ccccc4)oc3C(F)(F)F)cc2)CC1
- inhibition at 3 µM (hERG [2]): 16%

SMILES: O=C(Nc1ccc(N2CCN(C(=O)C3CC3)CC2)cc1)c1nc(-c2ccccc2)oc1C(F)(F)F
- inhibition at 3 µM (hERG [2]): 35%

SMILES: COC(=O)N1CCN(c2ncc(NC(=O)c3nc(-c4ccccc4)oc3C(F)(F)F)cn2)CC1
- inhibition at 1 µM (hERG [3]): 28%

SMILES: O=C(Nc1ccc(C2CCN(C(=O)[C@H]3CC[C@@H](C(=O)O)CC3)CC2)cc1)c1nc(-c2ccccc2)oc1C(F)(F)F
- IC50 [4]: 82 nM
- inhibition at 3 µM (hERG [2]): 21%
- EC50 [5]: 220 nM

SMILES: COCCN(C)c1ccc(N(C)C(=O)c2nc(-c3ccccc3)oc2C(F)(F)F)cn1
- inhibition at 30 µM (hERG [6]): 34%

SMILES: COC(=O)N1CCC(c2ccc(NC(=O)c3nc(-c4ccccc4)oc3C(F)(F)F)cn2)CC1
- inhibition at 1 µM (hERG [3]): 16%

SMILES: O=C(Nc1ccc(N2CCN(C(=O)C3CC3)CC2)nc1)c1nc(-c2ccccc2)oc1C(F)(F)F
- IC20 (hERG [1]): 180 nM

SMILES: CCOC(=O)N1CCN(c2ccc(NC(=O)c3nc(-c4ccccc4)oc3C(F)(F)F)cn2)CC1
- IC20 (hERG [1]): 800 nM

SMILES: COCCN(C)c1ccc(NC(=O)c2nc(-c3ccccc3)oc2C(F)(F)F)cc1
- inhibition at 1 µM (hERG [3]): 18%

SMILES: O=C(Nc1ccc(N2CCN(C(=O)[C@H]3CC[C@@H](C(=O)O)CC3)CC2)cc1)c1nc(-c2ccccc2)oc1C(F)(F)F
- IC20 (hERG [1]): > 10000 nM

SMILES: O=C(Nc1ccc(C2CCN(C(=O)C3CC3)CC2)nc1)c1nc(-c2ccccc2)oc1C(F)(F)F
- IC20 (hERG [1]): 1730 nM

SMILES: CCOC1CN(c2ccc(NC(=O)c3nc(-c4ccccc4)oc3C(F)(F)F)cn2)C1
- IC20 (hERG [1]): 370 nM

SMILES: COC(=O)N1CCC(c2ccc(NC(=O)c3nc(-c4ccccc4)oc3C(F)(F)F)cc2)CC1
- Cmax [7]: < 10 ng/mL

SMILES: O=C(Nc1ccc(N2CC(F)(F)C2)nc1)c1nc(-c2ccccc2)oc1C(F)(F)F
- IC50 [4]: 16 nM
- solubility [8]: < 1 µg/mL
- EC50 [5]: 25000 nM
- inhibition at 1 µM (hERG [3]): 17%

SMILES: O=C(Nc1ccc(C2CCN(C(=O)C3CC3)CC2)cc1)c1nc(-c2ccccc2)oc1C(F)(F)F
- inhibition at 3 µM (hERG [2]): 13%
- Cmax [7]: 76 ng/mL
- Tmax [9]: 1 h

SMILES: COCCN(C)c1ncc(NC(=O)c2nc(-c3ccccc3)oc2C(F)(F)F)cn1
- IC20 (hERG [1]): 1500 nM

SMILES: COC(=O)N1CCN(c2ccc(NC(=O)c3nc(-c4ccccc4)oc3C(F)(F)F)cn2)CC1
- IC20 (hERG [1]): 1940 nM

SMILES: COCCN(C)c1ccc(NC(=O)c2nc(-c3ccccc3)oc2C(F)(F)F)cn1
- clearance [10]: 13.5 mL/min/kg
- Activity (Rattus norvegicus): 4.3%
- bioavailability [11]: 77%
- IC20 (hERG [12]): 200 nM
- IC20 (hERG [1]): 200 nM
- Activity (Cavia porcellus): Toxic

SMILES: O=C(O)COC1CN(c2ccc(NC(=O)c3nc(-c4ccccc4)oc3C(F)(F)F)cn2)C1
- inhibition at 30 µM (hERG [6]): 12%

SMILES: O=C(Nc1ccc(N2CCN(C(=O)[C@H]3CC[C@H](C(=O)O)CC3)CC2)cc1)c1nc(-c2ccccc2)oc1C(F)(F)F
- inhibition at 1 µM (hERG [3]): 5%

SMILES: COCCN(C)c1ccc(NC(=O)c2nc(C)oc2C(F)(F)F)cn1
- inhibition at 30 µM (hERG [6]): 37%
